Measured values as given in ChEMBL document CHEMBL1933058, “5-(2-amino-pyrimidin-4-yl)-1H-pyrrole and 2-(2-amino-pyrimidin-4-yl)-1,5,6,7-tetrahydro-pyrrolo[3,2-c]pyridin-4-one derivatives as new classes of selective and orally available Polo-like kinase 1 inhibitors” (Bioorg Med Chem Lett, 2012).
pIC50: −log10 of the molar value. Active and inactive are the calls of the source. The calls are words filed in the database; no cut-off is given here.

Legend:
[1] = target: Receptor-type tyrosine-protein kinase FLT3 (Homo sapiens, UniProt P36888); test: Inhibition of FLT3
[2] = target: Tyrosine-protein kinase ABL1 (Homo sapiens, UniProt P00519); test: Inhibition of c-ABL
[3] = target: RAC-alpha serine/threonine-protein kinase (Homo sapiens, UniProt P31749); test: Inhibition of AKT1
Aurora kinase B = Aurora kinase B (Homo sapiens, UniProt Q96GD4); test: Inhibition of Aurora-B
[4] = target: Protein-tyrosine kinase 6 (Homo sapiens, UniProt Q13882); test: Inhibition of BRK
[5] = target: Cyclin-dependent kinase 5 activator 1 (Homo sapiens, UniProt Q15078); test: Inhibition of CDK5/P25
[6] = target: Serine/threonine-protein kinase Chk1 (Homo sapiens, UniProt O14757); test: Inhibition of CHK1
[7] = target: Mitogen-activated protein kinase 1 (Homo sapiens, UniProt P28482); test: Inhibition of ERK2
Insulin receptor = Insulin receptor (Homo sapiens, UniProt P06213); test: Inhibition of IR
[8] = target: Mast/stem cell growth factor receptor Kit (Homo sapiens, UniProt P10721); test: Inhibition of KIT
[9] = target: Hepatocyte growth factor receptor (Homo sapiens, UniProt P08581); test: Inhibition of MET
[10] = Inhibition of NIM
[11] = target: Mitogen-activated protein kinase 14 (Homo sapiens, UniProt Q16539); test: Inhibition of P38alpha
[12] = target: Protein kinase C beta type (Homo sapiens, UniProt P05771); test: Inhibition of PKCbeta
[13] = target: High affinity nerve growth factor receptor (Homo sapiens, UniProt P04629); test: Inhibition of TRKA
MDA-MB-468 = test: Antiproliferative activity against human MDA-MB-468 cells; format: functional, cell-based
A2780 [14] = test: Cell cycle arrest in human A2780 cells assessed as increase of phospho Ser10 histone H3 level after 24 hrs by Western blotting analysis; format: functional, cell-based
Summary of the method: (§1)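 A2780 cells were treated for 24 h at 0.05, 0.5 and 5 µM, with nocodazole as positive control. Lysates were immunoblotted for pSer10 histone H3, pThr199 nucleophosmin, cyclin B1, cyclin A, PARP cleavage and caspase 3 activation.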

A2780 [15] = test: Cell cycle arrest in human A2780 cells assessed as induction of phospho Thr199 nucleophosmin level after 24 hrs by Western blotting analysis; format: functional, cell-based; summary of the method: as §1
A2780 [16] = test: Cell cycle arrest in human A2780 cells assessed as increase of phospho Ser10 histone H3 level at 0.05 to 5 uM after 1 hr by Western blotting analysis; format: functional, cell-based
Summary of the method: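 A2780 cells got 1 h exposure at 0.05, 0.5 and 5 µM, with nocodazole-treated cells as comparator. Western blot was used to probe the PLK1 substrate marker pSer46 TCTP and the mitotic marker pSer10 histone H3.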

[17] = Intrinsic clearance in human liver microsomes at 1 uM; format: ADME, Microsome; details: read-out: CLH
[18] = Clearance in Nu/Nu Balb Harlan mouse at 10 mg/kg, iv; format: ADME, organism-based; set-up: dose 10 mg/kg, route intravenous; details: in vivo
Summary of the method: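 Male Balb Nu/Nu mice (Harlan) received a single 10 mg/kg intravenous dose, n = 3 animals per study. Vehicle was either trifluoroacetate salt in dextrose or free base in 50% PEG 400/glucosate, depending on compound. Parameters were reported as mean ± standard deviation.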

[19] = Volume of distribution at steady state in Nu/Nu Balb Harlan mouse at 10 mg/kg, iv; format: ADME, organism-based; set-up: dose 10 mg/kg, route intravenous; details: in vivo, read-out: Vdss
[20] = Cmax in Nu/Nu Balb Harlan mouse at 10 mg/kg, po; format: ADME, organism-based; set-up: dose 10 mg/kg, route oral; details: in vivo
[21] = AUC (0 to infinity) in Nu/Nu Balb Harlan mouse at 10 mg/kg, po; format: ADME, organism-based; set-up: time infinity, dose 10 mg/kg, route oral; details: plasma

Mitogen-activated protein kinase 1, sequence (P28482 whole entry): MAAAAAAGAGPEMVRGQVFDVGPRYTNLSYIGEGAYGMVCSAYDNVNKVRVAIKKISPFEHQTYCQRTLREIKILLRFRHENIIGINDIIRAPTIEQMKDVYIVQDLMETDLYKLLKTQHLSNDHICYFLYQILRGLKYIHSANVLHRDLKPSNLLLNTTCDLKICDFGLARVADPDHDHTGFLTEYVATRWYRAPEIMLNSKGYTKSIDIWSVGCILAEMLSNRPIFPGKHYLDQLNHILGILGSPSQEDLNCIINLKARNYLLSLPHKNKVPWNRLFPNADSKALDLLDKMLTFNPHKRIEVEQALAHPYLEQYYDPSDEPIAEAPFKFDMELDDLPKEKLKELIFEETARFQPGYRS
Serine/threonine-protein kinase Chk1, sequence (O14757 whole entry): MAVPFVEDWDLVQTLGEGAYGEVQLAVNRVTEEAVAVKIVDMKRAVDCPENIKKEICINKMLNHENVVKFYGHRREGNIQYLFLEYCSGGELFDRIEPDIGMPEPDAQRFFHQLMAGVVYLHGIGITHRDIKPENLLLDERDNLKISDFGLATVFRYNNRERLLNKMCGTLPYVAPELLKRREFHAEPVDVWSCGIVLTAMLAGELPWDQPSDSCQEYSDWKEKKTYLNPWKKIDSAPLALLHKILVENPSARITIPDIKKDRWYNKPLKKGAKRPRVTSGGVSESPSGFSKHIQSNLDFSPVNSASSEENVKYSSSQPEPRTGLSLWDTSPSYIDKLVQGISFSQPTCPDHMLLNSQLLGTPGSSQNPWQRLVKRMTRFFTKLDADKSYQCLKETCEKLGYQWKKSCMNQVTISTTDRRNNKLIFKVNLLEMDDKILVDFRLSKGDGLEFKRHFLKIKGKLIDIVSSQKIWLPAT
Receptor-type tyrosine-protein kinase FLT3, sequence (P36888 whole entry): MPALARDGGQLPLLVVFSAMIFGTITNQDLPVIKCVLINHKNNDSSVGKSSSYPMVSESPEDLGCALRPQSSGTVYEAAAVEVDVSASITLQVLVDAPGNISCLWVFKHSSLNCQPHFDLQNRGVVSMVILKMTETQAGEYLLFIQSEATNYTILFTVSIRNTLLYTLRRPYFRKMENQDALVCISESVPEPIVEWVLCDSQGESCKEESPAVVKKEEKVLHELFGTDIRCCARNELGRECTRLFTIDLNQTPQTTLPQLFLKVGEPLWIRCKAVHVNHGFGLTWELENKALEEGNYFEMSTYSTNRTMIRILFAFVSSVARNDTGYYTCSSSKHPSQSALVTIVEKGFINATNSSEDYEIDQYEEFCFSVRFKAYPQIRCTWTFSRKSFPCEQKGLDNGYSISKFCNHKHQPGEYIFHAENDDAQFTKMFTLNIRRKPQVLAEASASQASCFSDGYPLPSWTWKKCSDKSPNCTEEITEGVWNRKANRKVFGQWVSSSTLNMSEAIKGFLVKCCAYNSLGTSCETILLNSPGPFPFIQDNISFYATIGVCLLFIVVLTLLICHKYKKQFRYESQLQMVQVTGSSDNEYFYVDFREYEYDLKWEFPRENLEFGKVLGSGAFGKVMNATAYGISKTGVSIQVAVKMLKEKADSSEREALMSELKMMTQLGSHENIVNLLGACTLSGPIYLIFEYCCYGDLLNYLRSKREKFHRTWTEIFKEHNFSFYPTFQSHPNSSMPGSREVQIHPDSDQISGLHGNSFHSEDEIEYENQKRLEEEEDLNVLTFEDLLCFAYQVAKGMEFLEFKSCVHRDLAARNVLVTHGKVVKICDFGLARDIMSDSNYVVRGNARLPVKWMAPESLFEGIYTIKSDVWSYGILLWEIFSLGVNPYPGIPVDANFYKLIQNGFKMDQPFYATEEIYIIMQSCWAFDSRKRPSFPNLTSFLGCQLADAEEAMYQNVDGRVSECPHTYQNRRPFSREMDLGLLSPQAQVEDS
Mast/stem cell growth factor receptor Kit, sequence (P10721 whole entry): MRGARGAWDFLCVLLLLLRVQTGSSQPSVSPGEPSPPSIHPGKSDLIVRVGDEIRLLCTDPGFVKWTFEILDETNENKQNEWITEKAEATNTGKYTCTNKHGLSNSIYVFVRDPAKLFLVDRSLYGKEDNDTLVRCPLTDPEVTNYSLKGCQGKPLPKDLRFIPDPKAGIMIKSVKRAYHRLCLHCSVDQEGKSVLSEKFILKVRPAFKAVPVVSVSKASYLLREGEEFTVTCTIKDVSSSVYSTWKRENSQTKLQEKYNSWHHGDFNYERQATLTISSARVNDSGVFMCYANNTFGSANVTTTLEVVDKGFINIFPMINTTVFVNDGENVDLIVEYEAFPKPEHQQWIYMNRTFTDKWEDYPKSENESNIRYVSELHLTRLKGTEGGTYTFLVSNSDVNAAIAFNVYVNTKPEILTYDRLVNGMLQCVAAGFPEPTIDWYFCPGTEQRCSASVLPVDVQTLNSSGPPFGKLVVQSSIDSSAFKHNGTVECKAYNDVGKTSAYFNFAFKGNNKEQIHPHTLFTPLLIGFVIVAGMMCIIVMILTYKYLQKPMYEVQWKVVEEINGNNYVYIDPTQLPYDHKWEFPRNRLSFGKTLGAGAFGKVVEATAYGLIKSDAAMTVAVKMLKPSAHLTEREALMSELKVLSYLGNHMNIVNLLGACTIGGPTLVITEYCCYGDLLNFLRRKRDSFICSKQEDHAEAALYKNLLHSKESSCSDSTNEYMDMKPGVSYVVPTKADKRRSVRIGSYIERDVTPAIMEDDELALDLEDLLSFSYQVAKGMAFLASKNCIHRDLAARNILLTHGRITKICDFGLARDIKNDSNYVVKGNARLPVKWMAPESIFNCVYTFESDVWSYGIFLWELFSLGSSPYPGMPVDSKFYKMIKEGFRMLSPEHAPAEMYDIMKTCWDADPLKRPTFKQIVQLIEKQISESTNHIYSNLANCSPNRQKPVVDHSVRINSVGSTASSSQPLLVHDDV
Tyrosine-protein kinase ABL1, sequence (P00519 whole entry): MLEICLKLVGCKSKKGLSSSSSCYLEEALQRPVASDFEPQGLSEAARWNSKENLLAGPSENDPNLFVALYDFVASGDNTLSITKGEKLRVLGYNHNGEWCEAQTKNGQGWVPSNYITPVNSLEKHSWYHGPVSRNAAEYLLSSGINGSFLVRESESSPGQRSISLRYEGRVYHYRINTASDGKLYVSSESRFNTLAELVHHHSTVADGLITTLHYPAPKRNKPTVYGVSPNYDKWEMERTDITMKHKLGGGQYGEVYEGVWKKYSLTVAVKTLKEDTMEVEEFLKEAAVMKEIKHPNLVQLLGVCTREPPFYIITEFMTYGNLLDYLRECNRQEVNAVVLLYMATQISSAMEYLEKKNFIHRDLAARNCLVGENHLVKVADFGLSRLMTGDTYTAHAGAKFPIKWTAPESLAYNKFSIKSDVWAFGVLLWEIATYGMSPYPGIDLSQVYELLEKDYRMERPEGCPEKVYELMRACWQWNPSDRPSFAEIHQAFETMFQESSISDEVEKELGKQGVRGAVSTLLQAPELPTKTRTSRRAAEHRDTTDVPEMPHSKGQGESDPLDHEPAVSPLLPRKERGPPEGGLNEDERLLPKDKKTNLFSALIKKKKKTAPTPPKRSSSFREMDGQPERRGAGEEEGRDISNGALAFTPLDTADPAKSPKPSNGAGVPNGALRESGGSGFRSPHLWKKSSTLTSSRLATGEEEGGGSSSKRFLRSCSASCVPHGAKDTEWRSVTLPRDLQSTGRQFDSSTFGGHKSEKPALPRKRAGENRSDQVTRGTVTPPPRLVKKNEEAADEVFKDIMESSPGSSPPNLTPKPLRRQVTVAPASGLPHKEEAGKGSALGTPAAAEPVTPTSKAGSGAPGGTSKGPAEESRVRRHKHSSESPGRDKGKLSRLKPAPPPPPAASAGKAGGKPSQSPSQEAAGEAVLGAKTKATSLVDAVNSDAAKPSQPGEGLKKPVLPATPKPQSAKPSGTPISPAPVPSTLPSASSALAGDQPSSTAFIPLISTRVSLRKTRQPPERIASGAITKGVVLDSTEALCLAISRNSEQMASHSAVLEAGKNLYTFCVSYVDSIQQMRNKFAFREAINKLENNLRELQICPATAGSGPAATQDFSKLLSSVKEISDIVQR
Protein kinase C beta type, sequence (P05771 whole entry): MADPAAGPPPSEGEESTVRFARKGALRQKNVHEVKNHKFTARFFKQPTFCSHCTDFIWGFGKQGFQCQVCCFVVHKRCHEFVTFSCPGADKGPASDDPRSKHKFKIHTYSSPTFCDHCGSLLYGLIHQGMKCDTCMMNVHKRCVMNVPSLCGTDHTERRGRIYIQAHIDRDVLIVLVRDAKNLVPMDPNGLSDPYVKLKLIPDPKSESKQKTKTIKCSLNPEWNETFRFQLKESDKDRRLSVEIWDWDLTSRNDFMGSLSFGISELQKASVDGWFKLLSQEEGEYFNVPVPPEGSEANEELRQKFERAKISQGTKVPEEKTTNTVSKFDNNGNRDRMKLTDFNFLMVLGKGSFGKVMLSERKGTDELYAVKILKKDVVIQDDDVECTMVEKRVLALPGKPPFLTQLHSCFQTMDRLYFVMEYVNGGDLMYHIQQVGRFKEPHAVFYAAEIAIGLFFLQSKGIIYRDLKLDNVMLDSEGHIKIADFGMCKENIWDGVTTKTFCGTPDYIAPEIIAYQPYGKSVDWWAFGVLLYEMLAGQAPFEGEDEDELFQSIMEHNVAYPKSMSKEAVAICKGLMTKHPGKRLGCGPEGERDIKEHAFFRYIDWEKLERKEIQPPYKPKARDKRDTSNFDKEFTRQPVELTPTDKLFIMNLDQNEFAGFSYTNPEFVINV
Cyclin-dependent kinase 5 activator 1, sequence (Q15078 whole entry): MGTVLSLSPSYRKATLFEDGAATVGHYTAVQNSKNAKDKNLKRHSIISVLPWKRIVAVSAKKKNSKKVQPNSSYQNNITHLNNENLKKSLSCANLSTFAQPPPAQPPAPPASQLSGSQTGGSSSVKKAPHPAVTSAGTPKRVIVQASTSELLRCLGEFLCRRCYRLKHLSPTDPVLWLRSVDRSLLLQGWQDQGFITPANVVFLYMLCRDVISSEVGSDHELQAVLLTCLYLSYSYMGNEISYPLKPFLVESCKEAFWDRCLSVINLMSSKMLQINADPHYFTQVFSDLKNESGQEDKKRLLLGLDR

- pIC50 [1]: 6.18
- pIC50 [2]: < 5.00
- pIC50 [3]: < 5.00
- pIC50 (Aurora kinase B): < 5.00
- pIC50 [4]: < 5.00
- pIC50 [5]: < 5.00
- pIC50 [6]: < 5.00
- pIC50 [7]: < 5.00
- pIC50 (Insulin receptor): < 5.00
- pIC50 [8]: < 5.00
- pIC50 [9]: < 5.00
- pIC50 [10]: < 5.00
- pIC50 [11]: < 5.00
- pIC50 [12]: < 5.00
- pIC50 [13]: < 5.00
- pIC50 (MDA-MB-468): 7.39
- CLint scaled at 1 µM [17]: 16.5 mL/min/kg
- clearance [18]: 66.4 mL/min/kg
- Vd [19]: 2.49 L/kg
- Cmax [20]: 760 nM
- AUC(0-inf) [21]: 2.38 µM·h
SMILES: CN1CCN(c2ccc(OC(F)(F)F)c(Nc3nccc(-c4cc5c(n4C)CCNC5=O)n3)c2)CC1
- Activity (A2780 [14]): Dose-dependent effect
- Activity (A2780 [15]): Dose-dependent effect
- Activity (A2780 [16]): Active
